Assay results collected from several papers.
Target: Serine/threonine-protein kinase STK11 (STK11, Homo sapiens, UniProt Q15831)
Residues used in one study (Q15831 1-433): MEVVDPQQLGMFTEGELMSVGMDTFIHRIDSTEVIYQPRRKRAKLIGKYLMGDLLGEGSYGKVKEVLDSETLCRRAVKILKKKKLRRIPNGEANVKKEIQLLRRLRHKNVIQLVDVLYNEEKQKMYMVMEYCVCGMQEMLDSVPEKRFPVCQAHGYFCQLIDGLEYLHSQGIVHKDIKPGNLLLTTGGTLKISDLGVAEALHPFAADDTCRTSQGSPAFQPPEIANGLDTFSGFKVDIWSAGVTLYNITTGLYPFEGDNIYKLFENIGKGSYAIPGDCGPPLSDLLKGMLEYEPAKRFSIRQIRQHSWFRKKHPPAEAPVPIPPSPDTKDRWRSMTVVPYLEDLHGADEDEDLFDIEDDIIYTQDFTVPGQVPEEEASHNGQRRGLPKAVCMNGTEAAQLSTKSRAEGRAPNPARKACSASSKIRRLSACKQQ

Compound	assay	conditions	remaining binding [%]
Cc1cc(NC(=O)c2cccc(S(F)(F)(F)(F)F)c2)cc(-n2ccn3nc(-c4cccnc4)cc23)c1	cell-free assay, competition with immobilised ligand	1 µM	100
C[C@@H]1CN(c2ccc3ncc(-c4ccc5[nH]nc(C6CC6)c5c4)n3n2)C[C@H](C)O1	binding, competition with immobilised ligand	50 nM	72
CCc1ccccc1C(=O)Nc1n[nH]c2c(C)c(F)c(C3C(C#N)=C(C)N(C)C(C)=C3C#N)cc12	cell-free assay, competition with immobilised ligand	1 µM	100
CN(C)c1ncc(F)c(-c2cnn3ncccc23)n1	binding	1 µM	100
c1cncc(-c2cccc(Nc3nccc(NC4CCCCC4)n3)c2)c1	binding, competition with immobilised ligand	10 µM	100
N#Cc1ccccc1CSc1nnc2c(n1)[nH]c1ccccc12	binding, competition with immobilised ligand	10 µM	87
c1cnn2ncc(-c3ccnc(N4CCC45COC5)n3)c2c1	binding	1 µM	84
O=C(c1ccc(Nc2nccc(-c3cc4ccccc4s3)n2)cc1)N1CCC(N2CCCC2)CC1	binding, competition with immobilised ligand	1 µM	4.3
CC(=O)C1=C(C)N(c2cccc(C(F)(F)F)c2)C(=O)N[C@@H]1c1ccc(C#N)nc1	cell-free assay, competition with immobilised ligand	1 µM	72.8
Nc1ncc2c(n1)-c1c([nH]c3ccc(C#CC4CC4)cc13)CCCC2	binding, competition with immobilised ligand	1 µM	100
CS(=O)(=O)N1CCCC(NC(=O)[C@H](CCC2CCCCC2)NC(=O)c2ccc(CNc3ncnc4c3nnn4-c3ccccc3)cc2)C1 (stereo partly drawn)	cell-free assay, competition with immobilised ligand	0.1 µM	100
O=C(NCCCN1CCOCC1)c1ccc(Nc2ncc(Cl)c(-c3ccc(Cl)s3)n2)cc1	binding, competition with immobilised ligand	1 µM	0
O=C(O)c1cc(-c2ccc(C3CCNCC3)cc2)c2ccc(-c3ccc(C(F)(F)F)cc3)cc2c1	cell-free assay, competition with immobilised ligand	1 µM	100
COc1ncc2cc3ccccc3nc2c1C#N	cell-free assay, competition with immobilised ligand	5 µM	99
F[C@@H]1CCN(c2nccc(-c3cnn4ncccc34)n2)C1	binding	1 µM	100
Cc1nc(C2CCN(C(=O)c3ccc(OC(F)(F)F)cc3N)CC2)c2ncc(N3CCN(C)CC3)cc2n1	cell-free assay, competition with immobilised ligand	1 µM	100
FC(F)(F)Oc1cccc(-c2cnc3ccc(-c4ccncc4)nn23)c1	cell-free assay, competition with immobilised ligand	5 µM	72
O=C(Nc1c[nH]nc1C(=O)NC1CCNCC1)c1cc(F)cc(F)c1	binding, competition with immobilised ligand	1 µM	78
CC1CCCN1c1nccc(-c2cnn3ncccc23)n1 (stereo not drawn)	binding	1 µM	100
CNC(=O)[C@@H]1CC[C@@H](n2c(-c3ccc4cnccc4c3)nc3ccc(C(=O)NCc4cccc(C(N)=O)c4)cc32)C1	binding, competition with immobilised ligand	1 µM	93
COc1ccnn2ncc(-c3ccnc(N(C)C)n3)c12	binding	1 µM	91
Cc1cnc(Nc2ccc(C(=O)N3CCC(N4CCCC4)CC3)cc2)nc1-c1cc2ccccc2s1	binding, competition with immobilised ligand	1 µM	2.5
C[C@@H]1CCN(c2nccc(-c3cnn4ncccc34)n2)C1	binding	1 µM	100
O=C(O)[C@H]1[C@H](Cn2nnc3ccccc3c2=O)CC[C@@H]1C(=O)c1ccc(OCCC2CCOCC2)cc1	cell-free assay, competition with immobilised ligand	1 µM	76
